Experimental data: ChEMBL document CHEMBL3865827, “A novel class of ethacrynic acid derivatives as promising drug-like potent generation of anticancer agents with established mechanism of action” (Eur J Med Chem, 2016)
Calls of active or inactive are those of the source. No cut-off for these calls is given here.

system: not listed separately; assay: Cell cycle arrest in human HL60 cells assessed as accumulation at G0/G1 phase at 2.5 uM after 24 hrs by propidium iodide-staining based FACS analysis (reference value: 43.5 %); assay type: functional; settings: HL-60
Outline: (§1)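 HL60 cells, 25,000 per well, exposed 24 and 48 h to 2.5 µM compounds; controls DMSO (1% final). Propidium iodide staining, flow cytometry; fractions in sub-G1, G0/G1, S and G2/M quantified.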

| SMILES | Activity |
| --- | --- |
| C=C(CC)C(O)c1ccc(OCC(=O)NCCc2ccc(O)cc2)c(Cl)c1Cl (stereo not drawn) | 42.3% |
| CCC(C)C(=O)c1ccc(OCC(=O)NCCc2ccc(O)cc2)c(Cl)c1Cl (stereo not drawn) | 42.1% |
| C=C(CC)C(=O)c1ccc(OCC(=O)N2CCN(c3ccc(O)cc3)CC2)c(Cl)c1Cl | 41.7% |
| C=C(CC)C(=O)c1ccc(OCC(=O)N2CCN(c3ccc(OP4(=O)OCCCO4)cc3)CC2)c(Cl)c1Cl | 40.7% |

system: not listed separately; assay: Cell cycle arrest in human HL60 cells assessed as accumulation at S phase at 2.5 uM after 48 hrs by propidium iodide-staining based FACS analysis (reference value: 52.6 %); assay type: functional; settings: HL-60; outline: as §1

| SMILES | Activity |
| --- | --- |
| C=C(CC)C(O)c1ccc(OCC(=O)NCCc2ccc(O)cc2)c(Cl)c1Cl (stereo not drawn) | 41.5% |
| CCC(C)C(=O)c1ccc(OCC(=O)NCCc2ccc(O)cc2)c(Cl)c1Cl (stereo not drawn) | 41.9% |
| C=C(CC)C(=O)c1ccc(OCC(=O)N2CCN(c3ccc(O)cc3)CC2)c(Cl)c1Cl | 33.8% |
| C=C(CC)C(=O)c1ccc(OCC(=O)N2CCN(c3ccc(OP4(=O)OCCCO4)cc3)CC2)c(Cl)c1Cl | 30.7% |

system: not listed separately; assay: Cell cycle arrest in human HL60 cells assessed as accumulation at sub G1 phase at 2.5 uM after 24 hrs by propidium iodide-staining based FACS analysis (reference value: 2.6 %); assay type: functional; settings: HL-60; outline: as §1

| SMILES | Activity |
| --- | --- |
| C=C(CC)C(O)c1ccc(OCC(=O)NCCc2ccc(O)cc2)c(Cl)c1Cl (stereo not drawn) | 2% |
| CCC(C)C(=O)c1ccc(OCC(=O)NCCc2ccc(O)cc2)c(Cl)c1Cl (stereo not drawn) | 3.3% |
| C=C(CC)C(=O)c1ccc(OCC(=O)N2CCN(c3ccc(O)cc3)CC2)c(Cl)c1Cl | 2.9% |
| C=C(CC)C(=O)c1ccc(OCC(=O)N2CCN(c3ccc(OP4(=O)OCCCO4)cc3)CC2)c(Cl)c1Cl | 2.6% |

system: not listed separately; assay: Cell cycle arrest in human HL60 cells assessed as accumulation at G2/M phase at 2.5 uM after 24 hrs by propidium iodide-staining based FACS analysis (reference value: 5.1 %); assay type: functional; settings: HL-60; outline: as §1

| SMILES | Activity |
| --- | --- |
| C=C(CC)C(O)c1ccc(OCC(=O)NCCc2ccc(O)cc2)c(Cl)c1Cl (stereo not drawn) | 5.2% |
| CCC(C)C(=O)c1ccc(OCC(=O)NCCc2ccc(O)cc2)c(Cl)c1Cl (stereo not drawn) | 7.9% |
| C=C(CC)C(=O)c1ccc(OCC(=O)N2CCN(c3ccc(O)cc3)CC2)c(Cl)c1Cl | 6.1% |
| C=C(CC)C(=O)c1ccc(OCC(=O)N2CCN(c3ccc(OP4(=O)OCCCO4)cc3)CC2)c(Cl)c1Cl | 9.6% |

system: not listed separately; assay: Cell cycle arrest in human HL60 cells assessed as accumulation at sub G1 phase at 2.5 uM after 48 hrs by propidium iodide-staining based FACS analysis (reference value: 1.4 %); assay type: functional; settings: HL-60; outline: as §1

| SMILES | Activity |
| --- | --- |
| C=C(CC)C(O)c1ccc(OCC(=O)NCCc2ccc(O)cc2)c(Cl)c1Cl (stereo not drawn) | 6.1% |
| CCC(C)C(=O)c1ccc(OCC(=O)NCCc2ccc(O)cc2)c(Cl)c1Cl (stereo not drawn) | 4.2% |
| C=C(CC)C(=O)c1ccc(OCC(=O)N2CCN(c3ccc(O)cc3)CC2)c(Cl)c1Cl | 16.5% |
| C=C(CC)C(=O)c1ccc(OCC(=O)N2CCN(c3ccc(OP4(=O)OCCCO4)cc3)CC2)c(Cl)c1Cl | 27.6% |

system: not listed separately; assay: Antiproliferative activity against human SKOV3 cells after 24 to 72 hrs by MTS assay; assay type: functional, cell-based; settings: SK-OV-3

| SMILES | IC50 |
| --- | --- |
| C=C(CC)C(=O)c1ccc(OCC(=O)N2CCN(c3ccc(O)cc3)CC2)c(Cl)c1Cl | 2300 nM |
| C=C(CC)C(=O)c1ccc(OCC(=O)N2CCN(c3ccc(OP4(=O)OCCCO4)cc3)CC2)c(Cl)c1Cl | 3500 nM |

system: not listed separately; assay: Antiproliferative activity against human OVCAR8 cells after 24 to 72 hrs by MTS assay; assay type: functional, cell-based; settings: OVCAR-8

| SMILES | IC50 |
| --- | --- |
| C=C(CC)C(=O)c1ccc(OCC(=O)N2CCN(c3ccc(O)cc3)CC2)c(Cl)c1Cl | 800 nM |
| C=C(CC)C(=O)c1ccc(OCC(=O)N2CCN(c3ccc(OP4(=O)OCCCO4)cc3)CC2)c(Cl)c1Cl | 1900 nM |

system: not listed separately; assay: Antiproliferative activity against human MCF7 cells after 24 to 72 hrs by MTS assay; assay type: functional, cell-based; settings: not given

| SMILES | IC50 |
| --- | --- |
| C=C(CC)C(=O)c1ccc(OCC(=O)N2CCN(c3ccc(O)cc3)CC2)c(Cl)c1Cl | 800 nM |
| C=C(CC)C(=O)c1ccc(OCC(=O)N2CCN(c3ccc(OP4(=O)OCCCO4)cc3)CC2)c(Cl)c1Cl | 900 nM |

system: not listed separately; assay: Antiproliferative activity against human PC3 cells after 24 to 72 hrs by MTS assay; assay type: functional, cell-based; settings: PC-3

| SMILES | IC50 |
| --- | --- |
| C=C(CC)C(=O)c1ccc(OCC(=O)N2CCN(c3ccc(O)cc3)CC2)c(Cl)c1Cl | 3900 nM |
| C=C(CC)C(=O)c1ccc(OCC(=O)N2CCN(c3ccc(OP4(=O)OCCCO4)cc3)CC2)c(Cl)c1Cl | 500 nM |

system: not listed separately; assay: Antiproliferative activity against human KB cells after 24 to 72 hrs by MTS assay; assay type: functional, cell-based; settings: not given
Outline: (§2)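 Cells plated, then dosed 24 h later with compounds in DMSO (1% final; controls DMSO alone), exposed 24 or 72 h. Proliferation inhibition measured as previously reported (MTS/NADH reagent). IC50 from duplicate experiments over 0.5 nM–100 µM. KB grown in D-MEM with 10% fetal calf serum, penicillin, streptomycin, fungizone, 5% CO2; other lines in complete RPMI. EPC are quiescent Cyprinus carpio endothelial progenitor cells.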

| SMILES | IC50 |
| --- | --- |
| C=C(CC)C(=O)c1ccc(OCC(=O)N2CCN(c3ccc(O)cc3)CC2)c(Cl)c1Cl | 400 nM |
| C=C(CC)C(=O)c1ccc(OCC(=O)N2CCN(c3ccc(OP4(=O)OCCCO4)cc3)CC2)c(Cl)c1Cl | 200 nM |

system: MRC5; assay: Induction of necrosis in human MRC5 SV2 cells assessed as increase in LDH release at 7 uM after 24 to 48 hrs by fluorescence assay; assay type: functional, cell-based; settings: not given

| SMILES | Activity |
| --- | --- |
| C=C(CC)C(O)c1ccc(OCC(=O)NCCc2ccc(O)cc2)c(Cl)c1Cl (stereo not drawn) | Active |
| CCC(C)C(=O)c1ccc(OCC(=O)NCCc2ccc(O)cc2)c(Cl)c1Cl (stereo not drawn) | Active |
| C=C(CC)C(=O)c1ccc(OCC(=O)N2CCN(c3ccc(O)cc3)CC2)c(Cl)c1Cl | Active |

system: HCT-116; assay: Induction of necrosis in human HCT116 cells assessed as increase in LDH release at 7 uM after 24 to 48 hrs by fluorescence assay; assay type: functional, cell-based; settings: not given

| SMILES | Activity |
| --- | --- |
| C=C(CC)C(O)c1ccc(OCC(=O)NCCc2ccc(O)cc2)c(Cl)c1Cl (stereo not drawn) | Active |
| CCC(C)C(=O)c1ccc(OCC(=O)NCCc2ccc(O)cc2)c(Cl)c1Cl (stereo not drawn) | Active |
| C=C(CC)C(=O)c1ccc(OCC(=O)N2CCN(c3ccc(O)cc3)CC2)c(Cl)c1Cl | Active |

system: KB; assay: Selectivity index, ratio of IC50 for Cyprinus carpio EPC to IC50 for human KB cells; settings: not given

| SMILES | Ratio IC50 |
| --- | --- |
| C=C(CC)C(=O)c1ccc(OCC(=O)N2CCN(c3ccc(O)cc3)CC2)c(Cl)c1Cl | 8 |
| C=C(CC)C(=O)c1ccc(OCC(=O)N2CCN(c3ccc(OP4(=O)OCCCO4)cc3)CC2)c(Cl)c1Cl | 6.25 |

system: not listed separately; assay: Cell cycle arrest in human HL60 cells assessed as accumulation at S phase at 2.5 uM after 24 hrs by propidium iodide-staining based FACS analysis (reference value: 48.9 %); assay type: functional; settings: HL-60; outline: as §1

| SMILES | Activity |
| --- | --- |
| C=C(CC)C(O)c1ccc(OCC(=O)NCCc2ccc(O)cc2)c(Cl)c1Cl (stereo not drawn) | 50.5% |
| CCC(C)C(=O)c1ccc(OCC(=O)NCCc2ccc(O)cc2)c(Cl)c1Cl (stereo not drawn) | 46.7% |
| C=C(CC)C(=O)c1ccc(OCC(=O)N2CCN(c3ccc(O)cc3)CC2)c(Cl)c1Cl | 49.3% |
| C=C(CC)C(=O)c1ccc(OCC(=O)N2CCN(c3ccc(OP4(=O)OCCCO4)cc3)CC2)c(Cl)c1Cl | 47.1% |

system: not listed separately; assay: Antiproliferative activity against human HL60 cells after 24 to 72 hrs by MTS assay; assay type: functional, cell-based; settings: HL-60; outline: as §2

| SMILES | IC50 |
| --- | --- |
| C=C(CC)C(=O)c1ccc(OCC(=O)N2CCN(c3ccc(O)cc3)CC2)c(Cl)c1Cl | 800 nM |
| C=C(CC)C(=O)c1ccc(OCC(=O)N2CCN(c3ccc(OP4(=O)OCCCO4)cc3)CC2)c(Cl)c1Cl | 350 nM |

system: not listed separately; assay: Antiproliferative activity against Cyprinus carpio EPC after 24 to 72 hrs by MTS assay; settings: not given

| SMILES | IC50 |
| --- | --- |
| C=C(CC)C(=O)c1ccc(OCC(=O)N2CCN(c3ccc(O)cc3)CC2)c(Cl)c1Cl | 3200 nM |
| C=C(CC)C(=O)c1ccc(OCC(=O)N2CCN(c3ccc(OP4(=O)OCCCO4)cc3)CC2)c(Cl)c1Cl | 1250 nM |

system: not listed separately; assay: Antiproliferative activity against human HCT116 cells after 24 to 72 hrs by MTS assay; assay type: functional, cell-based; settings: HCT-116

| SMILES | IC50 |
| --- | --- |
| C=C(CC)C(=O)c1ccc(OCC(=O)N2CCN(c3ccc(O)cc3)CC2)c(Cl)c1Cl | 2000 nM |
| C=C(CC)C(=O)c1ccc(OCC(=O)N2CCN(c3ccc(OP4(=O)OCCCO4)cc3)CC2)c(Cl)c1Cl | 1000 nM |

system: not listed separately; assay: Cell cycle arrest in human HL60 cells assessed as accumulation at G0/G1 phase at 2.5 uM after 48 hrs by propidium iodide-staining based FACS analysis (reference value: 43.8 %); assay type: functional; settings: HL-60; outline: as §1

| SMILES | Activity |
| --- | --- |
| C=C(CC)C(O)c1ccc(OCC(=O)NCCc2ccc(O)cc2)c(Cl)c1Cl (stereo not drawn) | 51.9% |
| CCC(C)C(=O)c1ccc(OCC(=O)NCCc2ccc(O)cc2)c(Cl)c1Cl (stereo not drawn) | 51.7% |
| C=C(CC)C(=O)c1ccc(OCC(=O)N2CCN(c3ccc(O)cc3)CC2)c(Cl)c1Cl | 49.3% |
| C=C(CC)C(=O)c1ccc(OCC(=O)N2CCN(c3ccc(OP4(=O)OCCCO4)cc3)CC2)c(Cl)c1Cl | 41.7% |

system: not listed separately; assay: Cell cycle arrest in human HL60 cells assessed as accumulation at G2/M phase at 2.5 uM after 48 hrs by propidium iodide-staining based FACS analysis (reference value: 2.2 %); assay type: functional; settings: HL-60; outline: as §1

| SMILES | Activity |
| --- | --- |
| C=C(CC)C(O)c1ccc(OCC(=O)NCCc2ccc(O)cc2)c(Cl)c1Cl (stereo not drawn) | 0.6% |
| CCC(C)C(=O)c1ccc(OCC(=O)NCCc2ccc(O)cc2)c(Cl)c1Cl (stereo not drawn) | 2.2% |
| C=C(CC)C(=O)c1ccc(OCC(=O)N2CCN(c3ccc(O)cc3)CC2)c(Cl)c1Cl | 0.4% |
| C=C(CC)C(=O)c1ccc(OCC(=O)N2CCN(c3ccc(OP4(=O)OCCCO4)cc3)CC2)c(Cl)c1Cl | 0% |

system: HL-60; assay: Selectivity index, ratio of IC50 for Cyprinus carpio EPC to IC50 for human HL60 cells; settings: not given

| SMILES | Ratio IC50 |
| --- | --- |
| C=C(CC)C(=O)c1ccc(OCC(=O)N2CCN(c3ccc(O)cc3)CC2)c(Cl)c1Cl | 4 |
| C=C(CC)C(=O)c1ccc(OCC(=O)N2CCN(c3ccc(OP4(=O)OCCCO4)cc3)CC2)c(Cl)c1Cl | 3.6 |
